ChEMBL document CHEMBL3580633, “Benzoxaborole antimalarial agents. Part 4. Discovery of potent 6-(2-(alkoxycarbonyl)pyrazinyl-5-oxy)-1,3-dihydro-1-hydroxy-2,1-benzoxaboroles” (J Med Chem, 2015)

Assays:
Plasmodium berghei [1] = assay: Antiplasmodial activity against Plasmodium berghei infected in Swiss Webster mouse assessed as mouse survival at 100 mg/kg, po dosed once daily for 4 consecutive days beginning 1 hr after initial infection and measured on day 16 to 19 post infection by Giemsa staining method; assay type: functional
Summary of the method: (§1)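 Female Swiss Webster mice (about 20 g) infected ip with 6 × 10^6 P. berghei-infected erythrocytes. Oral gavage once daily for 4 days, starting 1 h after infection. Vehicle PEG300/propylene glycol/water (55/25/20 by weight). Giemsa-smear parasitemia counted daily from day 4. Mice euthanised above 50% parasitemia. Survival followed to day 21, 5 mice per dose, chloroquine 30 mg/kg as reference.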

Plasmodium berghei [2] = assay: Antiplasmodial activity against Plasmodium berghei infected in Swiss Webster mouse assessed as mouse survival at 3 mg/kg, po dosed once daily for 4 consecutive days beginning 1 hr after initial infection and measured on day 10 post infection by Giemsa staining method; assay type: functional; summary of the method: as §1
Mus musculus = assay: Terminal half life in CD1 mouse assessed as 5-(1-hydroxy-1,3-dihydrobenzo[c][1,2]oxaborol-6-yloxy)pyrazine-2-carboxylic acid level at 5 mg/kg, po by HPLC coupled to tandem mass spectrometry; assay type: ADME, organism-based; conditions: in vivo
Summary of the method: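 The parent ester was given to adult female CD-1 mice at 5 mg/kg, iv or by oral gavage, in PEG 400/dimethylacetamide/water (45/10/45, pH 5.8). Blood was sampled, and the acid formed from the ester in vivo was quantified by HPLC-tandem MS to derive its PK parameters.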

Plasmodium berghei [3] = assay: Antiplasmodial activity against Plasmodium berghei infected in Swiss Webster mouse assessed as mouse survival at 33 mg/kg, po dosed once daily for 4 consecutive days beginning 1 hr after initial infection and measured on day 13 post infection by Giemsa staining method; assay type: functional
Summary of the method: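 Female Swiss Webster mice (about 20 g) were infected ip with 6 × 10^6 P. berghei-infected erythrocytes from a donor mouse. They were dosed by oral gavage once daily for 4 days, starting 1 h post-infection, in PEG 300/propylene glycol/water (55/25/20 by weight). Parasitemia was read daily on Giemsa smears from day 4, and mice were euthanized above 50% parasitemia. Percent survival was tracked to 21 days.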

Plasmodium berghei [4] = assay: Antiplasmodial activity against Plasmodium berghei infected in Swiss Webster mouse assessed as mouse survival at 100 mg/kg, po dosed once daily for 4 consecutive days beginning 1 hr after initial infection and measured on day 14 post infection by Giemsa staining method; assay type: functional; summary of the method: as §1
[5] = Tmax in CD1 mouse at 30 mg/kg, po by HPLC coupled to tandem mass spectrometry; assay type: ADME, organism-based; conditions: in vivo
Summary of the method: (§2)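 Adult female CD-1 mice were dosed 10 mg/kg by iv injection or 30 mg/kg by oral gavage, with the compound in 100% saline. Blood samples were collected and drug content was measured by HPLC-tandem MS.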

[6] = Volume of distribution at steady state in CD1 mouse at 10 mg/kg, iv by HPLC coupled to tandem mass spectrometry; assay type: ADME, organism-based; conditions: in vivo, read-out: Vdss; summary of the method: as §2
[7] = Clearance in CD1 mouse at 10 mg/kg, iv by HPLC coupled to tandem mass spectrometry; assay type: ADME, organism-based; conditions: in vivo; summary of the method: as §2
[8] = AUC (0 to 2 hrs) in CD1 mouse at 30 mg/kg, po by HPLC coupled to tandem mass spectrometry; assay type: ADME, organism-based; design: dose 30 mg/kg, time < 2 hr, route oral; conditions: in vivo; summary of the method: as §2
[9] = AUC (0 to infinity) in CD1 mouse at 10 mg/kg, iv by HPLC coupled to tandem mass spectrometry; assay type: ADME, organism-based; design: dose 10 mg/kg, route intravenous, time infinity; conditions: in vivo; summary of the method: as §2
[10] = Terminal half life in CD1 mouse at 10 mg/kg, iv by HPLC coupled to tandem mass spectrometry; assay type: ADME, organism-based; conditions: in vivo, read-out: beta t1/2 (converted); summary of the method: as §2
Plasmodium berghei [11] = assay: Antiplasmodial activity against Plasmodium berghei infected in Swiss Webster mouse assessed as mouse survival at 200 mg/kg, po dosed once daily for 4 consecutive days beginning 1 hr after initial infection and measured on day 4 post infection by Giemsa staining method; assay type: functional; summary of the method: as §1
Plasmodium berghei [12] = assay: Antiplasmodial activity against Plasmodium berghei infected in Swiss Webster mouse assessed as mouse survival at 200 mg/kg, po dosed once daily for 4 consecutive days beginning 1 hr after initial infection and measured on day 10 post infection by Giemsa staining method; assay type: functional; summary of the method: as §1
Plasmodium berghei [13] = assay: Antiplasmodial activity against Plasmodium berghei infected in Swiss Webster mouse assessed as mouse survival at 200 mg/kg, po dosed once daily for 4 consecutive days beginning 1 hr after initial infection and measured on day 8 post infection by Giemsa staining method; assay type: functional; summary of the method: as §1
[14] = Stability in mouse liver microsomes assessed as compound remaining at 1 uM incubated for 1 hr in absence of NADPH by LC/MS/MS method; assay type: ADME
Summary of the method: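 Compound at 1 μM final (from a 1 mg/mL DMSO stock) was incubated with mouse or human liver microsomes (0.5 mg/mL protein) in 100 mM potassium phosphate, pH 7.4, at 37 °C with shaking, with or without 1 mM NADPH. Samples were taken over 0–120 min and tested in duplicate. Reactions were quenched with cold acetonitrile plus internal standard and analyzed by LC/MS/MS.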

SMILES: COC(=O)c1cnc(Oc2ccc3c(c2)B(O)OC3)cn1
- survival at 100 mg/kg (Plasmodium berghei [1]): 20%
- survival at 3 mg/kg (Plasmodium berghei [2]): 40%
- beta t1/2 (Mus musculus): 1.5 h
- survival at 33 mg/kg (Plasmodium berghei [3]): 0%
- survival at 100 mg/kg (Plasmodium berghei [4]): 40%

SMILES: O=C(O)c1cnc(Oc2ccc3c(c2)B(O)OC3)cn1
- Tmax [5]: 0.25 h
- Vd [6]: 0.848 L/kg
- clearance [7]: 38.8 mL/min/kg
- AUC(0-t) at 2 h [8]: 8620 ng·h/mL
- AUC(0-inf) [9]: 4300 ng·h/mL
- half-life [10]: 1.1 h

SMILES: NC(=O)c1cnc(Oc2ccc3c(c2)B(O)OC3)cn1
- survival at 200 mg/kg (Plasmodium berghei [11]): 100%
- survival at 200 mg/kg (Plasmodium berghei [12]): 0%
- survival at 200 mg/kg (Plasmodium berghei [13]): 100%
- Stability [14]: 100%
